Experimental data taken from ChEMBL document CHEMBL4842372, “Discovery of ARD-2585 as an Exceptionally Potent and Orally Active PROTAC Degrader of Androgen Receptor for the Treatment of Advanced Prostate Cancer” (J Med Chem, 2021).
The source made the active and inactive calls. The rule behind the calls is not given here.

Columns and labels:
[1] = biological target: T1, Protein cereblon/Androgen receptor (Homo sapiens, UniProt P10275+Q96SW2); test: Protac activity at CRBN/AR in human VCaP cells assessed as maximal AR degradation at 0.1 nM after 24 hrs by Western blot analysis relative to control; assay type: cell-based
Method in brief: (§1)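 Western blot of AR after 24 h exposure to a concentration series in ATCC-derived cells, all with 10% FBS at 37 °C and 5% CO2: LNCaP and 22Rv1 in RPMI1640, VCaP in DMEM with Glutamax, MDA-PCa-2b in F-12K. Lysis in RIPA with protease and phosphatase inhibitors, then 4–12% SDS-PAGE and PVDF transfer. Band minus background is normalised to GAPDH.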

[2] = Drug distribution in CB17:SCID mouse xenografted with human VCaP cells assessed as prostate gland to plasma ratio at 20 mg/kg, po measured at 6 hrs by LCMS analysis; assay type: ADME, organism-based
Method in brief: (§2)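 Tumor-bearing male CB17 SCID mice (VCaP xenografts) given one 20 mg/kg oral dose in 100% PEG200, three mice per time point; plasma, tumor, liver, kidney, prostate and heart taken at 1, 6 and 24 h; tissues homogenised in water/acetonitrile, protein precipitated with cold acetonitrile, drug quantified by LC–MS/MS; ratios are tissue over plasma level.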

[3] = tested on: Protein cereblon/Androgen receptor (Homo sapiens), P10275+Q96SW2 [T878A]; test: Protac activity at CRBN/AR T878A mutant in human LNCaP cells assessed as reduction in AR protein level at 100 nM after 3 hrs in presence of MG-132 by Western blot analysis
[4] = biological target: T1, Protein cereblon/Androgen receptor; test: Protac activity at CRBN/AR in human 22Rv1 cells assessed as reduction in AR protein level at 30 nM after 24 hrs by Western blot analysis relative to control; assay type: cell-based; method in brief: as §1
[5] = Drug distribution in CB17:SCID mouse xenografted with human VCaP cells assessed as kidney to plasma ratio at 20 mg/kg, po measured at 24 hrs by LCMS analysis; assay type: ADME, organism-based; method in brief: as §2
[6] = Drug distribution in plasma of CB17:SCID mouse xenografted with human VCaP cells at 20 mg/kg, po measured at 24 hrs by LCMS analysis; assay type: ADME, organism-based; method in brief: as §2
[7] = Drug distribution in kidney of CB17:SCID mouse xenografted with human VCaP cells at 20 mg/kg, po measured at 1 hrs by LCMS analysis; assay type: ADME, organism-based; conditions: read-out: Drug uptake; method in brief: as §2
[8] = Drug distribution in heart of CB17:SCID mouse xenografted with human VCaP cells at 20 mg/kg, po measured at 1 hrs by LCMS analysis; assay type: ADME, organism-based; conditions: read-out: Drug uptake; method in brief: as §2
[9] = biological target: T1, Protein cereblon/Androgen receptor; test: Protac activity at CRBN/AR in human VCaP cells assessed as reduction in AR protein level at 3 nM after 24 hrs by Western blot analysis relative to control; assay type: cell-based; method in brief: as §1
[10] = tested on: Protein cereblon/Androgen receptor (Homo sapiens), P10275+Q96SW2 [T878A]; test: Protac activity at CRBN/AR T878A mutant in human LNCaP cells assessed as reduction in AR protein level at 100 nM after 3 hrs in presence of thalidomide by Western blot analysis
VCaP [11] = test: Antitumor activity against human VCaP cells xenografted in CB17:SCID mouse assessed as reduction in AR protein level in tumor at 10 mg/kg, po for 3 days measured at 24 hrs by Western blot analysis; assay type: functional; conditions: 72 h, time 3 day
Method in brief: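 Male CB17 SCID mice bearing subcutaneous VCaP tumors (5 × 10^6 cells in Matrigel); dosed by oral gavage in 100% PEG200 at 10 mg/kg daily for 3 days; tumors harvested 3, 6 and 24 h post-dose, lysed in RIPA, Western blot for AR with GAPDH loading control, bands quantified by densitometry relative to loading control.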

[12] = Drug distribution in CB17:SCID mouse xenografted with human VCaP cells assessed as prostate gland to plasma ratio at 20 mg/kg, po measured at 24 hrs by LCMS analysis; assay type: ADME, organism-based; method in brief: as §2
[13] = tested on: Protein cereblon/Androgen receptor (Homo sapiens), P10275+Q96SW2 [T878A]; test: Protac activity at CRBN/AR T878A mutant in human LNCaP cells assessed as reduction in AR protein level at 0.3 nM after 24 hrs by Western blot analysis relative to control; assay type: cell-based; method in brief: as §1
[14] = biological target: T1, Protein cereblon/Androgen receptor; test: Protac activity at CRBN/AR in human MDA-PCa-2b cells assessed as maximal AR degradation at 1 nM after 24 hrs by Western blot analysis relative to control; assay type: cell-based; method in brief: as §1
VCaP [15] = test: Antitumor activity against human VCaP cells xenografted in CB17:SCID mouse assessed as tumor growth inhibition at 40 mg/kg, po treated for 37 days relative to control; assay type: functional; conditions: 888 h, time 37 day, read-out: TGI
[16] = biological target: Protein cereblon/Androgen receptor (Homo sapiens, UniProt P10275+Q96SW2, T878A); conditions: lncap
[17] = Drug distribution in CB17:SCID mouse xenografted with human VCaP cells assessed as kidney to plasma ratio at 20 mg/kg, po measured at 6 hrs by LCMS analysis; assay type: ADME, organism-based; method in brief: as §2
[18] = tested on: Protein cereblon/Androgen receptor (Homo sapiens), P10275+Q96SW2 [T878A]; test: Protac activity at CRBN/AR T878A mutant in human LNCaP cells assessed as reduction in AR protein level at 3 nM after 24 hrs by Western blot analysis relative to control; assay type: cell-based; method in brief: as §1
[19] = Drug distribution in liver of CB17:SCID mouse xenografted with human VCaP cells at 20 mg/kg, po measured at 6 hrs by LCMS analysis; assay type: ADME, organism-based; conditions: read-out: Drug uptake; method in brief: as §2
LNCaP [20] = test: Potency index, ratio of ARV-110 IC50 to compound IC50 for reduction in AR degradation human LNCaP cells after 24 hrs by Western blot analysis; assay type: functional
[21] = biological target: T1, Protein cereblon/Androgen receptor; test: Protac activity at CRBN/AR in human VCaP cells assessed as reduction in AR protein level at 0.1 nM after 24 hrs by Western blot analysis relative to control; assay type: cell-based; method in brief: as §1
[22] = Drug distribution in kidney of CB17:SCID mouse xenografted with human VCaP cells at 20 mg/kg, po measured at 6 hrs by LCMS analysis; assay type: ADME, organism-based; conditions: read-out: Drug uptake; method in brief: as §2
[23] = Potency index, ratio of ARV-110 IC50 to compound IC50 for reduction in AR degradation human MDA-PCa-2b cells after 24 hrs by Western blot analysis relative to control; assay type: functional
LNCaP [24] = test: Growth inhibition of human LNCaP cells carrying AR T878A mutant assessed as cell viability by WST-8 assay; assay type: functional, cell-based
[25] = biological target: T1, Protein cereblon/Androgen receptor; test: Protac activity at CRBN/AR in human 22Rv1 cells assessed as reduction in AR protein level at 0.1 nM after 24 hrs by Western blot analysis relative to control; assay type: cell-based; method in brief: as §1
[26] = Drug distribution in tumor of CB17:SCID mouse xenografted with human VCaP cells at 20 mg/kg, po measured at 24 hrs by LCMS analysis; assay type: ADME, organism-based, Neoplasm; conditions: read-out: Drug uptake; method in brief: as §2
[27] = Drug distribution in CB17:SCID mouse xenografted with human VCaP cells assessed as heart to plasma ratio at 20 mg/kg, po measured at 6 hrs by LCMS analysis; assay type: ADME, organism-based; method in brief: as §2
[28] = Drug distribution in liver of CB17:SCID mouse xenografted with human VCaP cells at 20 mg/kg, po measured at 1 hrs by LCMS analysis; assay type: ADME, organism-based; conditions: read-out: Drug uptake; method in brief: as §2

T1 sequence (P10275 whole entry, looked up): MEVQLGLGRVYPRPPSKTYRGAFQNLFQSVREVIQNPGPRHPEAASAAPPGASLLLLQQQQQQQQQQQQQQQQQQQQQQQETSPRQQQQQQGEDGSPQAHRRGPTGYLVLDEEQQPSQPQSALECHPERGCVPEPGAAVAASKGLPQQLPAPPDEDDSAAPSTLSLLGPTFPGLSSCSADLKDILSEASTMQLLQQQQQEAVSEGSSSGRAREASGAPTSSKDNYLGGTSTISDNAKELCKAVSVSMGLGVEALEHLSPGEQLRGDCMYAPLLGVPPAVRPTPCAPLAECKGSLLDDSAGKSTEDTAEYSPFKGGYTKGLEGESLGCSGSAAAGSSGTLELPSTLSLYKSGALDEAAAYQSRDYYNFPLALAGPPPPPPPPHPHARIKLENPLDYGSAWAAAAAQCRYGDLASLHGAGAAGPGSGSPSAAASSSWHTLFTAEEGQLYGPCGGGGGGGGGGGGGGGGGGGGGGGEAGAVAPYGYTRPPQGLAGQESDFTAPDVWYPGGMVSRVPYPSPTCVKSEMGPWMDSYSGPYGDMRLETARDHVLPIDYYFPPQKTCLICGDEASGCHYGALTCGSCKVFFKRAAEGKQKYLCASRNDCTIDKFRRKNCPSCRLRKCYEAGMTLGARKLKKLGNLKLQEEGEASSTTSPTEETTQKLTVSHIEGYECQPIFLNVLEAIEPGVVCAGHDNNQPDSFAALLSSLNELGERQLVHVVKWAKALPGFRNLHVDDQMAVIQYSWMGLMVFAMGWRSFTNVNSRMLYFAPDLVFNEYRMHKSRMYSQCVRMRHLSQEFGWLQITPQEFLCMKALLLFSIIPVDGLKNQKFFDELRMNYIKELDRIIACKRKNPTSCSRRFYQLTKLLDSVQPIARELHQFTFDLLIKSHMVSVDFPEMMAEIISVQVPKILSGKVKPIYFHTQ
T1 sequence (Q96SW2 whole entry, looked up): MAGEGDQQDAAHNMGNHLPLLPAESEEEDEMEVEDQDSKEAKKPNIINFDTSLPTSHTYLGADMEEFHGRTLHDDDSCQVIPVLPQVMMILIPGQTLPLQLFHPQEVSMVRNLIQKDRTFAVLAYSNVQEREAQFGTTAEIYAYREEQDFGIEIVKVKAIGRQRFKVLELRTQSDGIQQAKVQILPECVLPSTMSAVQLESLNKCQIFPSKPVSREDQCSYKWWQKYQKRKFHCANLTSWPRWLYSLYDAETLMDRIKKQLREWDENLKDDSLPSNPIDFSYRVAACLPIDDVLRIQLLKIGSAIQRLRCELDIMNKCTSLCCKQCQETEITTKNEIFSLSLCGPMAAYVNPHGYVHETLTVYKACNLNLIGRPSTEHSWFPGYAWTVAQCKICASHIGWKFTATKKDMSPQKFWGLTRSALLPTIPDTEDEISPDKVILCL
Protein cereblon/Androgen receptor (Homo sapiens, UniProt P10275+Q96SW2, T878A), sequence (P10275 whole entry T878A, stated change not applied): as the sequence (P10275 whole entry, looked up) above, with T878A counted along it
Protein cereblon/Androgen receptor (Homo sapiens, UniProt P10275+Q96SW2, T878A), sequence (Q96SW2 whole entry, stated change not applied): as the sequence (Q96SW2 whole entry, looked up) above

## CN(c1ccc(C#N)c(Cl)c1)[C@H]1CC[C@H](NC(=O)c2ccc(N3CCN(C4CN(c5ccc6c(c5)C(=O)N(C5CCC(=O)NC5=O)C6=O)C4)CC3)cc2)CC1 (stereo partly drawn)
[1]
  Emax: > 95%
[2]
  Kp at 6 h: 0.6
[3]
  Activity: inactive
[4]
  inhibition: 80%
[5]
  Kp at 24 h: 1.7
[6]
  concentration at 24 h: 102 ng/mL
[7]
  concentration at 1 h: 437 ng/g
[8]
  concentration at 1 h: 210 ng/g
[9]
  inhibition: 80%
[10]
  Activity: inactive
VCaP [11]
  inhibition in vivo at 10 mg/kg: 78%
[12]
  Kp at 24 h: 0.5
[13]
  inhibition: > 80%
[14]
  Emax: > 95%
VCaP [15]
  inhibition in vivo at 40 mg/kg: 65.9%
[16]
  DC50: 0.1 nM
[17]
  Kp at 6 h: 4.9
[18]
  inhibition: 80%
[19]
  concentration at 6 h: 3510 ng/g
LNCaP [20]
  Ratio: 10
[21]
  inhibition: > 80%
[22]
  concentration at 6 h: 661 ng/g
[23]
  Ratio: 1000
LNCaP [24]
  IC50: 16.2 nM
[25]
  inhibition: > 80%
[26]
  concentration at 24 h: 301 ng/g
[27]
  Kp at 6 h: 2.5
[28]
  concentration at 1 h: 2640 ng/g
